Measurements published in ChEMBL document CHEMBL4406862, “Chalcone derivatives targeting mitosis: synthesis, evaluation of antitumor activity and lipophilicity” (Eur J Med Chem, 2019).
Activity calls are given as the source filed them. The rule behind the calls is not given here.

Legend:
[1] = Antiproliferative activity against human A375-C5 cells assessed as reduction in cell viability incubated for 48 hrs by sulforhodamine B assay; type: functional; details: A375-C5, 48 h
In short: (§1)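 Cells in RPMI-1640 with 5% FBS, 37 °C, 5% CO2; seeded 0.05×10^6 cells/well, 24 h, then two-fold serial dilutions from 0 to 150 μM (DMSO up to 0.25%) for 48 h. TCA fixation, SRB stain 30 min, dye solubilized in 10 mM Tris, absorbance 515 nm. GI50 from dose-response curve; mean ± SD, at least three independent experiments in duplicate.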

MCF7 = test: Antiproliferative activity against human MCF7 cells assessed as reduction in cell viability incubated for 48 hrs by sulforhodamine B assay; type: functional; details: MCF7, 48 h; in short: as §1
[2] = Lipophilicity, log k of compound in DMPC/buffer incubated for 30 mins by spectrophotometry; type: physicochemical; details: 0.5 h
In short: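 DMPC liposomes made by thin-film hydration in HEPES buffer, extruded at 40 °C. Fixed compound concentration with DMPC 50–1000 μM, incubated 30 min at 37 °C, pH 7.4; spectra 250–500 nm against compound-free references. Second-derivative values fitted (nonlinear least squares) versus lipid concentration to give Kp; lipid molar volume 0.66 L mol⁻¹; mean ± SD of at least three experiments.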

[3] = n-Octanol/water partition coefficient, log P of the compound incubated for 30 mins by spectrophotometry; type: physicochemical
NCI-H460 [4] = test: Antiproliferative activity against human NCI-H460 cells assessed as reduction in cell viability incubated for 48 hrs by sulforhodamine B assay; type: functional; details: NCI-H460, 48 h; in short: as §1
NCI-H460 [5] = test: Induction of mitotic arrest in human NCI-H460 cells assessed as abnormal mitotic spindle morphology at 3 times of GI50 incubated for 15 hrs by immunostaining based fluorescence microscopy; type: functional, cell-based
In short: (§2)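 NCI-H460 on poly-L-lysine coverslips treated 15 h at 3×GI50; fixed in 2% paraformaldehyde, 0.5% Triton X-100 permeabilization, 10% FBS blocking; mouse anti-α-tubulin (1:2500) then Alexa Fluor 488 secondary (1:1500); DAPI 2 µg/mL. Fluorescence microscopy of spindles; multipolar spindles as percentage of total spindles; mean ± SD, three independent experiments.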

NCI-H460 [6] = test: Induction of mitotic arrest in human NCI-H460 cells assessed as accumulation of bright round shape cells at 3 times of GI50 incubated for 15 hrs by phase contrast microscopy; type: functional, cell-based
NCI-H460 [7] = test: Induction of mitotic arrest in human NCI-H460 cells assessed as mitotic index at 3 times of GI50 incubated for 15 hrs by DAPI staining based phase contrast microscopy (reference value: 11.3 %); type: functional
NCI-H460 [8] = test: Induction of mitotic arrest in human NCI-H460 cells assessed as condensed chromosome at 3 times of GI50 incubated for 15 hrs by DAPI staining based phase contrast microscopy; type: functional, cell-based
In short: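 NCI-H460 treated 15 h at 3×GI50; DAPI staining of DNA viewed to detect condensed chromosomes of mitotic cells.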

NCI-H460 [9] = test: Induction of mitotic arrest in human NCI-H460 cells assessed as decrease in chromosome align at metaphase plate at 3 times of GI50 incubated for 15 hrs by DAPI staining based fluorescence microscopy; type: functional, cell-based; in short: as §2
NCI-H460 [10] = test: Induction of mitotic arrest in human NCI-H460 cells assessed as mitotic index 1 uM incubated for 15 hrs by DAPI staining based phase contrast microscopy (reference value: 11.3 %); type: functional
NCI-H460 [11] = test: Induction of mitotic arrest in human NCI-H460 cells assessed as accumulation of bright round shape cells at 1 uM incubated for 15 hrs by phase contrast microscopy; type: functional, cell-based
NCI-H460 [12] = test: Cytotoxicity against human NCI-H460 cells assessed as reduction in cell viability at 1 times of GI50 incubated for 48 hrs by MTT assay relative to control; type: functional
In short: (§3)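 MTT 0.5 mg/ml in serum-free medium 4 h; formazan dissolved in isopropanol/Triton/HCl 2 h; absorbance 570 nm. Viability relative to untreated cells; mean ± SD of at least three independent experiments.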

NCI-H460 [13] = test: Induction of mitotic arrest in human NCI-H460 cells assessed as multipolar spindles at 3 times of GI50 incubated for 15 hrs by fluorescence microscopy (reference value: 2 %); type: functional; in short: as §2
NCI-H460 [14] = test: Potentiation of paclitaxel-induced cytotoxicity against human NCI-H460 cells assessed as reduction in cell viability at 1 times of GI50 incubated for 48 hrs by MTT assay (reference value: 92.3 %); type: functional; in short: as §3
NCI-H460 [15] = test: Induction of cell death in human NCI-H460 cells assessed as micronucleation at 3 times of GI50 incubated for 24 hrs by DAPI staining based fluorescence microscopy; type: functional
In short: (§4)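 NCI-H460 cells exposed 24 h, DAPI-stained for DNA, nuclear morphology and micronucleation examined by fluorescence microscopy.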

NCI-H460 [16] = test: Potentiation of paclitaxel-induced cytotoxicity against human NCI-H460 cells assessed as reduction in cell viability at 0.5 times of GI50 incubated for 48 hrs by MTT assay (reference value: 92.3 %); type: functional; in short: as §3
NCI-H460 [17] = test: Cytotoxicity against human NCI-H460 cells assessed as reduction in cell viability at 0.5 times of GI50 incubated for 48 hrs by MTT assay relative to control; type: functional; in short: as §3
NCI-H460 [18] = test: Induction of cell death in human NCI-H460 cells assessed as abnormal nuclear morphology at 3 times of GI50 incubated for 24 hrs by DAPI staining based fluorescence microscopy; type: functional; in short: as §4
NCI-H460 [19] = test: Cytotoxicity against human NCI-H460 cells assessed as reduction in cell viability at 25 nM incubated for 48 hrs by MTT assay; type: functional, cell-based; in short: as §3

GI50 (MCF7) [µM]	log Kp [2]	logP at 0.5 h [3]	GI50 (NCI-H460 [4]) [µM]	Compound	GI50 [1] [µM]	other results
10.8	3.72	3.4	15.3	COc1ccc(/C=C/C(=O)c2cc(C)cs2)cc1OC	11.3	–
9.75	4.29	3.22	8.35	COc1cc(/C=C/C(=O)c2cc3cccc(O)c3o2)cc(OC)c1OC	8.57	Activity (NCI-H460 [5]): Active; Activity (NCI-H460 [6]): Active; Activity (NCI-H460 [7]): 25.8 - 49.37%; Activity (NCI-H460 [8]): Active; Activity (NCI-H460 [9]): Active
16.3	4.04	3.27	16.1	COc1cc(-c2cc(-c3cc(C)cs3)n[nH]2)cc(OC)c1OC	16.1	–
12.1	2.77	4.35	8.44	O=C(/C=C/c1ccc(Cl)c(Cl)c1)c1cccs1	7.25	–
7.7	3.41	3.14	7.12	COc1cc(/C=C/C(=O)c2cccs2)cc(OC)c1	4.15	–
12.6	3.49	3.02	13.6	COc1cc(OC)c(OC)cc1/C=C/C(=O)c1cccs1	11.1	–
–	–	–	–	COC(=O)Nc1nc2cc(C(=O)c3cccs3)ccc2[nH]1 [NOCODAZOLE]	–	Activity (NCI-H460 [10]): 73.1%; Activity (NCI-H460 [11]): Active
23.9	3.62	3.07	17.8	COc1ccc(/C=C/C(=O)c2cccs2)cc1OC	17.8	–
> 37.5	3.16	2.99	> 37.5	COc1cc(-c2cc(-c3cccs3)n[nH]2)cc(OC)c1OC	> 37.5	–
13.2	3.51	3.27	8.95	COc1ccc(/C=C/C(=O)c2ccc(OC)c(OC)c2)cc1OC	3.81	–
6.49	3.29	3.35	10.8	COc1cc(/C=C/C(=O)c2ccc(OC)c(OC)c2)cc(OC)c1	3.45	–
6.89	3.68	4.19	6.61	COc1cc(/C=C/C(=O)c2cc3ccccc3s2)cc(OC)c1OC	6.9	Activity (NCI-H460 [5]): Active; Activity (NCI-H460 [6]): Active; Activity (NCI-H460 [7]): 25.8 - 49.37%; Activity (NCI-H460 [8]): Active; Activity (NCI-H460 [9]): Active
14	3.75	2.5	16.9	COc1cc(C2OC2C(=O)c2cc(C)cs2)cc(OC)c1OC (stereo not given)	6.63	–
10.1	3.6	3.31	7.48	COc1cc(OC)c(OC)cc1/C=C/C(=O)c1cc(C)cs1	6.96	–
11.7	4.33	4.38	8.34	O=C(/C=C/c1cc(Cl)cc(Cl)c1)c1cccs1	5.38	–
59.9	2.8	2.51	61.8	COc1cc(C2OC2C(=O)c2cccs2)cc(OC)c1OC (stereo not given)	38.5	–
8.52	3.35	3.24	8.74	COc1cc(OC)c(OC)cc1/C=C/C(=O)c1ccc(OC)c(OC)c1	7.1	–
3.97	3.3	3.22	5.6	COc1ccc(C(=O)/C=C/c2cc(OC)c(OC)c(OC)c2)cc1OC	2.89	–
3.26	3.54	3.29	3.02	COc1cc(/C=C/C(=O)c2cc(C)cs2)cc(OC)c1OC	3.21	–
5.95	3.49	2.99	5.06	COc1cc(/C=C/C(=O)c2cccs2)cc(OC)c1OC	3.63	–
5.56	3.53	3.23	6.28	COc1cc(/C=C/C(=O)c2ccc(C)s2)cc(OC)c1OC	5.7	Activity (NCI-H460 [12]): 67.9%; Activity (NCI-H460 [13]): 28%; Activity (NCI-H460 [14]): 46.8%; Activity (NCI-H460 [15]): Active; Activity (NCI-H460 [5]): Active; Activity (NCI-H460 [16]): 51.8%; Activity (NCI-H460 [6]): Active; Activity (NCI-H460 [7]): 25.8 - 49.37%; Activity (NCI-H460 [8]): Active; Activity (NCI-H460 [17]): 96.9%; Activity (NCI-H460 [9]): Active; Activity (NCI-H460 [18]): Active
12.2	4.43	4.67	11.8	Cc1csc(C(=O)/C=C/c2cc(Cl)cc(Cl)c2)c1	7.14	–
15.1	3.14	4.52	27.7	COc1ccc(C(=O)/C=C/c2ccc(Cl)c(Cl)c2)cc1OC	4.14	–
8.41	4.1	4.54	9.61	COc1ccc(C(=O)/C=C/c2cc(Cl)cc(Cl)c2)cc1OC	4.51	–
4.28	3.52	3.43	4.44	COc1cc(/C=C/C(=O)c2cc(C)cs2)cc(OC)c1	3.33	–
–	–	–	–	CC(=O)O[C@H]1C(=O)[C@@]2(C)[C@H]([C@H](OC(=O)c3ccccc3)[C@]3(O)C[C@H](OC(=O)[C@H](O)[C@@H](NC(=O)c4ccccc4)c4ccccc4)C(C)=C1C3(C)C)[C@]1(OC(C)=O)CO[C@@H]1C[C@@H]2O	–	Activity (NCI-H460 [19]): inactive
22.5	2.8	4.65	15.5	Cc1csc(C(=O)/C=C/c2ccc(Cl)c(Cl)c2)c1	12.1	–
